One experiment concerns NCI-H522. Briefly: Cytotoxicity against human NCI-H522 by SRB assay. In kind it is functional, cell-based. Summed up:
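SRB cytotoxicity assay after 24 h drug exposure. Cells grown in DMEM with 10% FBS and penicillin/streptomycin at 37 °C under 5% CO2. Compounds taken from 10 mM DMSO stocks and diluted in medium over 0.1–50 μM, final DMSO 0.2%, with DMSO-only controls. IC50 obtained by non-linear regression of dose-response curves.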
For orientation: The SRB assay estimates cell density from bound dye.

The target of experiment [1] is RAC-alpha serine/threonine-protein kinase (Homo sapiens) (UniProt P31749). The experiment is described as follows: Inhibition of AKT phosphorylation in human A549 at 5 uM after 24 hrs by Western blot analysis. Format: functional. In a few lines:
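A549 cells treated 24 h with 5 μM compound, with DMSO controls. Lysed in Tris pH 7.4/NaCl/EDTA/EGTA/1% Triton X-100 buffer containing NaF, Na3VO4 and protease inhibitors, 10 min at 4°C, then cleared at 14,000 xg. 10 μg protein by BCA run on SDS-PAGE and blotted to PVDF. Probed with anti-pAKT and compared with pan-AKT.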

Experiment [2] concerns A549. The experiment is described as follows: Induction of autophagy in human A549 cells assessed as increase in LC3II after 3 hrs relative to control. In kind it is functional, cell-based. Summed up:
(§1)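 A549 cells given 5 μM compound, with DMSO-treated controls, and harvested at times from 0 to 24 h. Lysis buffer: 20 mM Tris pH 7.4, 150 mM NaCl, 1 mM EDTA/EGTA, 1% Triton X-100, NaF, Na3VO4 and protease inhibitors, 10 min at 4°C. 10 μg protein run on SDS-PAGE and immunoblotted for LC3B, with actin as loading reference.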

The subject of experiment [3] is A549. Briefly: Induction of autophagy in human A549 cells assessed as increase in LC3II after 24 hrs relative to control. In kind it is functional, cell-based. In a few lines: as §1
The test system of experiment [4] is A549. The experiment is described as follows: Cytotoxicity against human A549 cells by SRB assay. In kind it is functional, cell-based.
The test system of the next experiment is NCI-H2126. The experiment is described as follows: Cytotoxicity against human NCI-H2126 by SRB assay. In kind it is functional, cell-based.
In another experiment the test system is NCI-H1299. The experiment is described as follows: Cytotoxicity against human NCI-H1299 by SRB assay. In kind it is functional, cell-based.
The next experiment has as its system NCI-H226. The experiment is described as follows: Cytotoxicity against human NCI-H226 by SRB assay. Format: functional, cell-based.
A further experiment has as its system NCI-H460. Briefly: Cytotoxicity against human NCI-H460 by SRB assay. In kind it is functional, cell-based.
The test system of a further experiment is NCI-H23. Briefly: Cytotoxicity against human NCI-H23 by SRB assay. Format: functional, cell-based.
Experiment [5] in a line: Cytotoxicity against human H441 by SRB assay. The conditions noted are these: NCI-H441. Format: functional.
The next experiment is filed under the species Homo sapiens. The settings on record: at 5 µM.

Activity calls are given as the source filed them. No cut-off for these calls is given here.

Here are results for three molecules from ChEMBL document CHEMBL1268848, “Selenium-containing analogs of SAHA induce cytotoxicity in lung cancer cells” (Bioorg Med Chem Lett, 2010).

In general, IC50 refers to the concentration needed to halve the response being measured. The low end stands for inhibition by little substance, the high end for a need for much substance.

RAC-alpha serine/threonine-protein kinase (Homo sapiens), sequence (P31749 whole entry): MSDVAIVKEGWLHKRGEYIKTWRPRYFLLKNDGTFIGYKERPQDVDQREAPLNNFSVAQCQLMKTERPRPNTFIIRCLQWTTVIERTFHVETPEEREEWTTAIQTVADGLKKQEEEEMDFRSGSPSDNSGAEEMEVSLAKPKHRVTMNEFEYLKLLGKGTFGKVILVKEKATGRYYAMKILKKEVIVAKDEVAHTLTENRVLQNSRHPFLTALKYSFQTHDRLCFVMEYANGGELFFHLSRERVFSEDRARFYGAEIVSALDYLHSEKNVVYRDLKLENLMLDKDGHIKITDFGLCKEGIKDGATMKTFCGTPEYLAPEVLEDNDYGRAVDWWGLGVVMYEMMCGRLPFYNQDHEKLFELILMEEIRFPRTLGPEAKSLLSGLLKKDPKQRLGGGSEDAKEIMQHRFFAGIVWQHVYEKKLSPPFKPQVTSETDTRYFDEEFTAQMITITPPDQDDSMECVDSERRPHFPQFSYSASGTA

Turning to `O=C(CCCCCCC(=O)Nc1ccccc1)NO` [VORINOSTAT], the IC50 with NCI-H522 is 832 nM. In addition, the inhibition entry in experiment [1] was “inactive”. Besides, the outcome in the experiment on A549 [2] was inactive.
In the case of `N#C[Se]CCCCCC(=O)Nc1ccccc1`, the result in the experiment on A549 [3] and in the experiment with A549 [2] was Active. Further, the IC50 in the experiment with A549 [4] is 653 nM; in the experiment on NCI-H2126, 928 nM; in the experiment with NCI-H1299 it was 923 nM; in the experiment with NCI-H226, 1050 nM; in the experiment on NCI-H460 it was 1460 nM; in the experiment with NCI-H522, 779 nM. The IC50 in the experiment with NCI-H23 worked out at 271 nM; in experiment [5], 449 nM. Moreover, the inhibition entry (in experiment [1]; in the experiment filed under Homo sapiens) was “Active” in each case.
`O=C(CCCCC[Se][Se]CCCCCC(=O)Nc1ccccc1)Nc1ccccc1`: the result with A549 [3] and in the experiment on A549 [2] was Active. Moreover, the IC50 stood at 370 nM in the experiment on A549 [4]; 1090 nM in the experiment with NCI-H2126; 438 nM with NCI-H1299; 1730 nM with NCI-H226; 2130 nM with NCI-H460; 188 nM with NCI-H522. The IC50 turned out to be 279 nM in the experiment with NCI-H23 and 92 nM in [5]. For the same molecule, the inhibition entry (in experiment [1]; in the experiment listed under Homo sapiens) was “Active” in each case.
